Measurements published in PMC4029506 (Bioorganic & medicinal chemistry, 2014).
Blank lines part the entries; values can stand above or below the compound they belong to.

What was measured:
[1] = target: T1, purified recombinant rat FAAH (rFAAH) (Rattus norvegicus, UniProt P97612); experiment: FAAH enzyme inhibition assay; type: biochemical; settings: for fold loss in activity / fold less potent than 3 against FAAH: relative to 3
T1 sequence (P97612 30-579 limits assumed): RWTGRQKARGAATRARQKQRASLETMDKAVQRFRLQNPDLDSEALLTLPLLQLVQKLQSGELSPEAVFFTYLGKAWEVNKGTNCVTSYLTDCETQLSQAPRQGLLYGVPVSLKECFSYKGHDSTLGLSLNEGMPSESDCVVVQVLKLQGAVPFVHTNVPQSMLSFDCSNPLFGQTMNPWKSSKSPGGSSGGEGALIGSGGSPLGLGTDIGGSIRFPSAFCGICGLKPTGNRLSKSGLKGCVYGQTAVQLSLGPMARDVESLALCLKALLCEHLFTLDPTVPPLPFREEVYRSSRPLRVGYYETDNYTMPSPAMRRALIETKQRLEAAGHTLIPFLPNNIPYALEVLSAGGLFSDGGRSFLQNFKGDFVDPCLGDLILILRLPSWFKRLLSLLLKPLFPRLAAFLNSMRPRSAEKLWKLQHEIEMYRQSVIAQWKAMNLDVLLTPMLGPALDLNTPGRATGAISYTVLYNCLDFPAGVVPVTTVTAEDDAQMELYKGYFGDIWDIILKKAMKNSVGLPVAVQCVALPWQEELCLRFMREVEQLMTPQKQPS

[2] = Epimerization in assay buffer without enzyme, monitored by chiral HPLC; type: physicochemical; settings: assay buffer pH 9.1, without enzyme, 30 min
Outline: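 Test compound dissolved in DMSO and added to assay buffer (pH 9.1) with no enzyme. Enantiopurity was followed by chiral HPLC over a 30 min exposure. Loss of enantiomeric excess is reported as percent change.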

[3] = system: serine hydrolases in the mouse brain proteome including KIAA1363, MAGL, and ABHD6; experiment: Activity-based protein profile; type: biochemical; settings: both enantiomers; mouse brain proteome 1 mg/mL, FP-rhodamine 100 nM, 10 nM to 100 μM
[4] = previously observed; cited from earlier work
cannabinoid CB1 receptor = settings: cited from earlier work
cannabinoid CB2 receptor = settings: cited from earlier work
vanilloid receptors = settings: cited from earlier work
[5] = system: human ether-a-go-go related gene (hERG); settings: cited from earlier work
P450 3A4 = settings: cited from earlier work
P450 2C9 = settings: cited from earlier work
P450 2D6 = settings: cited from earlier work
FAAH = settings: cited from earlier work
Hemiketal / hydrate = type: physicochemical; settings: for hydrate (gem diol) formation at 24 h: 7% D2O–DMSO-d6, 24 h; for hydrate (gem diol) formation initially: 7% D2O–DMSO-d6, initially; for hemiketal formation: in CD3OD
[6] = Racemization after dissolution in a variety of solvents; type: physicochemical; settings: 5% Et3N in EtOAc

fold loss in activity / fold less potent than 3 against FAAH [1]: 2- to 4 fold | total change in ee (loss of enantiopurity) [2]: −1.7%
SMILES: O=C(c1ncc(-c2ccccn2)o1)C1COc2cc(Oc3ccccc3)ccc2C1 (stereo not drawn) [compound 47]
selectivity for FAAH over all other serine hydrolases [3]: > 200 fold

SMILES: O=C(CCCCCCc1ccccc1)c1ncc(-c2ccccn2)o1 [compound 2]
hydrated (gem diol) state in solution [4]: do not adopt a hydrated (gem diol) state | binding to CB1 (cannabinoid CB1 receptor): does not bind | binding to CB2 (cannabinoid CB2 receptor): does not bind | binding to vanilloid receptors (vanilloid receptors): does not bind | inhibition of hERG [5]: does not inhibit | inhibition of P450 3A4 (P450 3A4): does not inhibit | inhibition of P450 2C9 (P450 2C9): does not inhibit | inhibition of P450 2D6 (P450 2D6): does not inhibit | antinociception in FAAH knockout mice (FAAH; FAAH knockout mice): No antinociception | in vivo activity (FAAH): antinociceptive and anti-inflammatory activity | levels of anandamide in vivo (FAAH): increases

hydrate (gem diol) or hemiketal formation (Hemiketal / hydrate; CD3OD and 7% D2O–DMSO-d6): no detectable
SMILES: O=C(c1ncc(-c2ccccn2)o1)[C@H]1CCc2cc(Oc3ccccc3)ccc2C1 [compound 3, reference compound]

fold loss in activity / fold less potent than 3 against FAAH [1]: 8 fold | fold reduction in activity upon introduction of the C5-pyridine substituent (14 vs 16) ([1]; relative to 16): 2 fold | total change in ee (loss of enantiopurity) [2]: −4.4% | racemization within the first hour [6]: significant racemization | time to complete epimerization ([6]; continued exposure): ≤ 48 h | hydrate (gem diol) formation at 24 h (Hemiketal / hydrate): 25% | hydrate (gem diol) formation initially (Hemiketal / hydrate): no gem diol detected | hemiketal formation (Hemiketal / hydrate): 34%
SMILES: O=C(c1ncc(-c2ccccn2)o1)C1CCc2cc(Oc3ccccc3)ccc2O1 (stereo not drawn) [compound 14]
selectivity for FAAH over all other serine hydrolases [3]: > 200 fold

total change in ee (loss of enantiopurity) [2]: −6.8% | hydrate (gem diol) formation at 24 h (Hemiketal / hydrate): 13% | hydrate (gem diol) formation initially (Hemiketal / hydrate): no gem diol detected | hemiketal formation (Hemiketal / hydrate): 38%
SMILES: O=C(c1ncco1)C1CCc2cc(Oc3ccccc3)ccc2O1 (stereo not drawn) [compound 16]

fold difference in potency between the two enantiomers ([1]; FAAH inhibition): 1.6 fold
SMILES: O=C(c1ncc(I)o1)C1COc2cc(Oc3ccccc3)ccc2C1 (stereo not drawn) [compound 54]

hydrate (gem diol) formation at 24 h (Hemiketal / hydrate): 27% | hydrate (gem diol) formation initially (Hemiketal / hydrate): no gem diol detected | hemiketal formation (Hemiketal / hydrate): 45%
SMILES: COC(=O)c1cccc(-c2cnc(C(=O)C3CCc4cc(Oc5ccccc5)ccc4O3)o2)n1 (stereo not drawn) [compound 15]

potency relative to the unsubstituted parent oxazoles ([1]; installation of the pyridine substituent at C5): roughly equipotent | fold less active than either 2 or 3 ([1]; relative to 2 or 3): 4 fold | fold loss in activity / fold less potent than 3 against FAAH [1]: 2- to 4 fold | total change in ee (loss of enantiopurity) [2]: −4.8%
SMILES: O=C(c1ncc(-c2ccccn2)o1)C1COc2cc(OCc3ccccc3)ccc2C1 (stereo not drawn) [compound 46]
